For 15 molecules, Ki and IC50 results are on record in ChEMBL document CHEMBL3627614, “Structure-based design, synthesis, X-ray studies, and biological evaluation of novel HIV-1 protease inhibitors containing isophthalamide-derived P2-ligands” (Bioorg Med Chem Lett, 2015).

In general, pKi refers to the Ki on a negative log10 scale, so that one unit is a factor of ten. The pIC50 is the IC50 on a negative log10 scale, so that one unit is a factor of ten.

The structures appear in SMILES notation. pIC50, pKi: −log10 of the molar value.

In one test the target is Protease (Human immunodeficiency virus 1, UniProt Q9YQ12). Nature of the test: Inhibition of HIV-1 protease by fluorometric assay. In short, it runs like this:
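Run by a previously published protease assay protocol, with inhibitory potency reported as the inhibition constant Ki.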

The subject of test [1] is Human immunodeficiency virus 1. Nature of the test: Antiviral activity against HIV-1 LAI infected in MT-2 cells measured after 7 days by MTT assay. The class given is functional, organism-based. The conditions noted are these: Human immunodeficiency virus 1, LAI, MT2, 168 h. (In general: Formazan colour is commonly taken as a measure of viable cells.)

Chain of Protease (Q9YQ12 whole entry): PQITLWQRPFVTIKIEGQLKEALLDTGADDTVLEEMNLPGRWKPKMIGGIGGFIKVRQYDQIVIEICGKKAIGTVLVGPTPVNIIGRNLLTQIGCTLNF

Molecule `CCCN(C)C(=O)c1cccc(C(=O)N[C@@H](Cc2ccccc2)[C@H](O)CN(CC(C)C)S(=O)(=O)c2ccc(OC)cc2)c1` had a pKi at Protease of 8.29. In turn, `COC[C@H]1C[C@H](O)CN1C(=O)c1cccc(C(=O)N[C@@H](Cc2ccccc2)[C@H](O)CN(CC(C)C)S(=O)(=O)c2ccc(OC)cc2)c1` showed a pKi at Protease of 9.57. The same molecule showed a pIC50 in test [1] of 6.41. On the same counts, the results for `COc1ccc(S(=O)(=O)N(CC(C)C)C[C@@H](O)[C@H](Cc2ccccc2)NC(=O)c2cc(C)cc(C(=O)N(C)Cc3nc(C)oc3C)c2)cc1` are 9.68 and 7.51. In turn, `COC[C@H]1C[C@@H](O)CN1C(=O)c1cccc(C(=O)N[C@@H](Cc2ccccc2)[C@H](O)CN(CC(C)C)S(=O)(=O)c2ccc(OC)cc2)c1` gave a pKi on Protease of 9.57. The molecule further gave a pIC50 in test [1] of 6.72.

`COc1ccc(S(=O)(=O)N(CC(C)C)C[C@@H](O)[C@H](Cc2ccccc2)NC(=O)c2cccc(C(=O)N3CCN(C)CC3)c2)cc1`: the pKi on Protease was 9.27. Moreover, the pIC50 in test [1] is 7.35. On the same counts, the results for `COC[C@@H]1C[C@H](O)CN1C(=O)c1cccc(C(=O)N[C@@H](Cc2ccccc2)[C@H](O)CN(CC(C)C)S(=O)(=O)c2ccc(OC)cc2)c1` are 8.82 and below 6.00. On Protease, `Cc1coc(CN(C)C(=O)c2cccc(C(=O)N[C@@H](Cc3ccccc3)[C@H](O)CN(CC(C)C)S(=O)(=O)c3ccc(CO)cc3)c2)n1` had a pKi of 9.20.

On to `COCc1coc(CN(C)C(=O)c2cccc(C(=O)N[C@@H](Cc3ccccc3)[C@H](O)CN(CC(C)C)S(=O)(=O)c3ccc(OC)cc3)c2)n1`, for which the pKi at Protease was 9.51. Besides, the pIC50 in test [1] was 7.60.

Consider `CCCN(C)C(=O)c1cc(NC)cc(C(=O)N[C@@H](Cc2ccccc2)[C@H](O)CN(CC(C)C)S(=O)(=O)c2ccc(OC)cc2)c1`, for which the pKi on Protease was 6.80. Take `CCCN(CCC)C(=O)c1cccc(C(=O)N[C@@H](Cc2ccccc2)[C@H](O)CN(CC(C)C)S(=O)(=O)c2ccc(OC)cc2)c1`: the pKi on Protease was 7.91. Besides, the pIC50 in test [1] was below 6.00. `COc1ccc(S(=O)(=O)N(CC(C)C)C[C@@H](O)[C@H](Cc2ccccc2)NC(=O)c2cccc(C(=O)N3CCOCC3)c2)cc1` had a pKi at Protease of 9.38. Besides, the pIC50 in test [1] was 7.60.

In turn, `COC[C@@H]1C[C@@H](O)CN1C(=O)c1cccc(C(=O)N[C@@H](Cc2ccccc2)[C@H](O)CN(CC(C)C)S(=O)(=O)c2ccc(OC)cc2)c1` showed a pKi at Protease of 8.55. The pIC50 in test [1] is 6.75. In the case of `COc1ccc(S(=O)(=O)N(CC(C)C)C[C@@H](O)[C@H](Cc2ccccc2)NC(=O)c2cccc(C(=O)N(C)Cc3nc(C)oc3C)c2)cc1`, on Protease, the pKi was 9.77. This molecule also had a pIC50 in test [1] of 7.85. `CCCNC(=O)c1cccc(C(=O)N[C@@H](Cc2ccccc2)[C@H](O)CN(CC(C)C)S(=O)(=O)c2ccc(OC)cc2)c1` had a pKi at Protease of 7.60.

Regarding `CCCN(C)C(=O)c1cc(OC)cc(C(=O)N[C@@H](Cc2ccccc2)[C@H](O)CN(CC(C)C)S(=O)(=O)c2ccc(OC)cc2)c1`, the pKi at Protease is 7.69.
